From ChEMBL document CHEMBL2203173 (J Med Chem, 2012)

How the values were obtained:
[1] = tested on: SK-N-MC; assay: Antiproliferative activity at human SK-N-MC cells after 72 hrs by MTT assay; type: functional, cell-based
[2] = tested on: A549; assay: Antiproliferative activity at human A549 cells after 72 hrs by MTT assay; type: functional, cell-based
[3] = tested on: DMS-53; assay: Antiproliferative activity at human DMS53 cells after 72 hrs by MTT assay; type: functional, cell-based
[4] = tested on: SK-N-MC; assay: Ratio of Dp4mT IC50 to compound IC50 for human SK-N-MC cells; type: functional
[5] = tested on: A549; assay: Ratio of compound IC50 to Dp44mT IC50 for human A549 cells; type: functional
[6] = tested on: SK-N-MC; assay: Induction of 59Fe mobilization in human SK-N-MC cells at 25 uM after 3 hrs by gamma-scintillation counter; type: functional
Outline: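 SK-N-MC cells prelabeled with 59Fe-transferrin (0.75 μM) for 3 h/37 °C, then washed four times on ice with ice-cold PBS. Cells reincubated with or without chelators (25 μM) for 3 h/37 °C. Released 59Fe given as % of cellular 59Fe. Mean ± SD of three experiments.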

[7] = tested on: SK-N-MC; assay: Inhibition to 59Fe uptake from 59Fe-transferrin in human SK-N-MC cells at 25 uM after 3 hrs; type: functional; parameters: scale not given: the % may be the effect or the level left
Outline: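 SK-N-MC cells labeled with 59Fe-transferrin (0.75 μM) for 3 h/37 °C with or without chelators (25 μM). Cells washed four times on ice with ice-cold PBS. Internalized 59Fe separated with Pronase (1 mg/mL) and expressed as % of control. Mean ± SD of three experiments.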

[8] = tested on: MRC5; assay: Antiproliferative activity at human MRC5 cells after 72 hrs by MTT assay; type: functional, cell-based; settings: MRC5, 72 h
[9] = tested on: SK-N-MC; assay: Inhibition to 59Fe uptake from 59Fe-transferrin in human SK-N-MC cells at 25 uM after 3 hrs relative to Dp4eT
[10] = tested on: A549; assay: Ratio of compound IC50 to NIH IC50 for human A549 cells; type: functional
Outline: (§1)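 A549 human non-small cell lung carcinoma cells were exposed to agents for 72 h. IC50 is the concentration that inhibits cell growth to 50% of the untreated control. Values are mean ± SD of three experiments. The ratio is the compound IC50 divided by the IC50 of the reference chelator (DFO or NIH) from the same assay.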

[11] = tested on: A549; assay: Ratio of compound IC50 to DFO IC50 for human A549 cells; type: functional; outline: as §1

`CCN(C(=S)NN=C(c1ccccn1)c1ccccn1)c1ccccc1` was tested, and the IC50 [1] was 10 nM.
Work on `Nc1ccn([C@@H]2O[C@H](CO)[C@@H](O)C2(F)F)c(=O)n1` [GEMCITABINE] yielded an IC50 ([2]; Homo sapiens, A549, 72 h) of 20 nM and an IC50 ([3]; Homo sapiens, DMS-53, 72 h) of 9 nM.
For `CN(C(=S)NN=C(c1ccccn1)c1ccccn1)C1CCCCC1`, the IC50 [1] was 13 nM, the “Ratio IC50” value [4] was 23 and the “Ratio IC50” value [5] was 5. It also gave an IC50 ([3]; dms-53) of 8 nM.
In the case of `CCN(C)C(=S)N/N=C(\c1ccccc1)c1ccccn1`, the IC50 [1] is reported as 6 nM.
With `CC(=O)N(O)CCCCCNC(=O)CCC(=O)N(O)CCCCCNC(=O)CCC(=O)N(O)CCCCCN` [DEFEROXAMINE] the Activity [6] was 15.2%, the Activity [7] was 84% and the IC50 ([2]; Homo sapiens, A549, 72 h) was 7500 nM. The IC50 [8] was > 10000 nM and the IC50 ([3]; Homo sapiens, DMS-53, 72 h) was 10000 nM.
`O=C(N/N=C/c1c(O)ccc2ccccc12)c1ccncc1` gave an Activity [6] of 44.9%, an IC50 [1] of 1100 nM and an Activity [7] of 5.3%. The IC50 ([2]; Homo sapiens, A549, 72 h) was 2200 nM, the IC50 [8] was > 10000 nM and the IC50 ([3]; Homo sapiens, DMS-53, 72 h) was 1100 nM.
Work on `CCN(CC)C(=S)NN=C(c1ccccn1)c1ccccn1` yielded an IC50 [1] of 5 nM and a Ratio [9] of 2.
In the case of `CCN(C)C(=S)NN=C(c1ccccn1)c1ccccn1`, the IC50 [1] is reported as 4 nM, the IC50 ([2]; a549) is reported as 10 nM and the “Ratio IC50” value [10] is reported as 137. For the same compound, the “Ratio IC50” value [11] was 137 and the IC50 ([3]; dms-53) was 8 nM.
